Data set [1] is described as follows: Stability in human microsomes assessed as parent compound remaining after 30 mins. Format: ADME, Microsome. The note with it: read-out: Stabilty.
Data set [2] concerns the target CYP2D6 (Homo sapiens, UniProt P10635). The data set is described as follows: Inhibition of CYP2D6 (unknown origin) assessed as residual activity. The class given is ADME.
For data set [3], the target named is T1, CYP1A2 (Homo sapiens, UniProt P05177).
T1 sequence (P05177 whole entry): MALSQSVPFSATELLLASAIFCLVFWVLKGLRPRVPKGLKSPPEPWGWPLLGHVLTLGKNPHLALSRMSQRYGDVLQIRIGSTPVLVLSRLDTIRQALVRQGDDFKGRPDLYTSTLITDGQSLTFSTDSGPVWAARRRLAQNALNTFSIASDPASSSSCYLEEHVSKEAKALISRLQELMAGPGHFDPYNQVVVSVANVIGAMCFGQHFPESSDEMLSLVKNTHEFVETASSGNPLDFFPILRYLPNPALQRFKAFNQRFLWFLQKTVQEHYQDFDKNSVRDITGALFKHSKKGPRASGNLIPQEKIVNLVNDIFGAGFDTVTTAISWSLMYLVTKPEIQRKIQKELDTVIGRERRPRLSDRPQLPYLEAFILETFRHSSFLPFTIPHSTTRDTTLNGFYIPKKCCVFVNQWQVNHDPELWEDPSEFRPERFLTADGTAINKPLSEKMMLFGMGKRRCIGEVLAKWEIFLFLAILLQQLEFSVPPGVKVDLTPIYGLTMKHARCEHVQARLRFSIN
Description: Inhibition of CYP1A2 (unknown origin) assessed as residual activity. The class given is ADME.

In data set [4] the target is Voltage-gated inwardly rectifying potassium channel KCNH2 (Homo sapiens, UniProt Q12809). The data set is described as follows: Inhibition of fluorescence tracer red binding to human ERG measured after 4 hrs by fluorescence polarization assay. For orientation: Polarisation of emitted light reports the rotation of a fluorescent probe.
For data set [5], the target named is T2, Nuclear factor erythroid 2-related factor 2 (Mus musculus) (UniProt Q60795).
T2 sequence (whole entry): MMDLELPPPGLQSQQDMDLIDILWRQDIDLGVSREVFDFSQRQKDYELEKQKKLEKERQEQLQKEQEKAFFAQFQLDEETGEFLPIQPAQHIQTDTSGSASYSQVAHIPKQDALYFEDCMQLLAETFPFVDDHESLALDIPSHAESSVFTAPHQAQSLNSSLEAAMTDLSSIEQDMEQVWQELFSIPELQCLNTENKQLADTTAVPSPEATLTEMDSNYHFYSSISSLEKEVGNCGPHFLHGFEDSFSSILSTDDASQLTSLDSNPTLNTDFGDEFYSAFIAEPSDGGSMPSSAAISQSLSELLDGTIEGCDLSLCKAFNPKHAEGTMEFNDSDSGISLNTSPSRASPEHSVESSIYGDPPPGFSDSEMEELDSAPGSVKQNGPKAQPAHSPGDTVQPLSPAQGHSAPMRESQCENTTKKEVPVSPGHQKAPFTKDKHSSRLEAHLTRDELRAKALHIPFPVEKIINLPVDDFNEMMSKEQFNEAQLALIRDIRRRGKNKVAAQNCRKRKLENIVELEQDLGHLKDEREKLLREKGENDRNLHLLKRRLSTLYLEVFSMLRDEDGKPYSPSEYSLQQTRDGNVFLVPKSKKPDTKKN
The data set is described as follows: Activation of Nrf2 in mouse BV-2 cells assessed as increase in Gclm mRNA expression after 6 hrs by RT-qPCR analysis. The class given is cell-based. The note with it: filed as activator, dose 0.03-1 µM. The gist of the method:
(§1)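 BV-2 cells exposed to a range of concentrations for 6 h. Ho1, Gclc, Gclm and Sod1 mRNA quantified by RT-qPCR and expressed relative to vehicle-treated control. Mean ± SEM, n = 3; Student's t-test.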
(In qPCR the cycle at which signal appears reflects the starting amount.)

For data set [6], the target named is T2, Nuclear factor erythroid 2-related factor 2 (Mus musculus). Description: Activation of Nrf2 in mouse BV-2 cells assessed as increase in HO1 mRNA expression at 1 uM after 6 hrs by RT-qPCR analysis relative to control. The note with it: filed as activator. The class given is cell-based. The procedure, abridged: as §1
Data set [7] has the same target. The data set is described as follows: Activation of Nrf2 in mouse BV-2 cells assessed as increase in Gclm mRNA expression at 1 uM after 6 hrs by RT-qPCR analysis relative to control. The class given is cell-based. The note with it: filed as activator. The gist of the method:
as §1

The target is the same in data set [8]. Description: Activation of Nrf2 in mouse BV-2 cells assessed as increase in HO1 expression at 10 uM after 6 hrs by Western blot analysis relative to control. The class given is cell-based. The following applies: filed as activator. The gist of the method: (§2)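 BV-2 microglia grown in RPMI-1640 with 10% FBS, penicillin-streptomycin and 2 mM L-glutamine at 37 °C, 5% CO2. Cells exposed to a range of concentrations for 6 h, then HO-1, GCLC, GCLM and SOD1 protein measured by Western blot. Band intensity normalized to β-actin and given as fold of vehicle control. Mean ± SEM, n = 3, three separate experiments.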
For orientation: In western blotting, separated proteins are transferred to a membrane and probed.

For data set [9] the target is unchanged. The data set is described as follows: Activation of Nrf2 in mouse BV-2 cells assessed as increase in GCLC expression at 10 uM after 6 hrs by Western blot analysis relative to control. The class given is cell-based. The following applies: filed as activator. The procedure, abridged:
as §2

The target is the same in data set [10]. Description: Activation of Nrf2 in mouse BV-2 cells assessed as increase in SOD1 expression at 10 uM after 6 hrs by Western blot analysis relative to control. The following applies: filed as activator. The class given is cell-based. The gist of the method: as §2
For data set [11] the target is unchanged. The data set is described as follows: Activation of Nrf2 in mouse BV-2 cells assessed as increase in GCLM expression after 6 hrs by Western blot analysis. The note with it: filed as activator, dose 0.02-10 µM. Format: cell-based. The gist of the method: as §2
Data set [12] has the same target. The data set is described as follows: Activation of Nrf2 in mouse BV-2 cells assessed as increase in GCLC expression after 6 hrs by Western blot analysis. The class given is cell-based. The note with it: filed as activator, dose 0.02-10 µM. The procedure, abridged:
as §2

Data set [13] concerns BV-2. The data set is described as follows: Antiinflammatory activity in mouse BV-2 cells assessed as inhibition of LPS-induced nitric oxide production preincubated for 6 hrs followed by LPS stimulation and measured after 24 hrs by griess assay. The following applies: dose 0.01-3 µM, time 30.0 hrs. Format: functional, cell-based. The procedure, abridged:
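Nitrite in medium read by Griess reaction. BV-2 cells pretreated 6 h across a dose range, then given LPS for 24 h. Medium treated with 1% sulfanilamide in 5% phosphoric acid, then 0.1% N-1-naphthylethylenediamine, each 5 min at RT in the dark. A540 read and converted against a nitrite standard curve.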

In data set [14] the test system is BV-2. Description: Antiinflammatory activity in mouse BV-2 cells assessed as inhibition of LPS-induced iNOS expression at 2 uM preincubated for 6 hrs followed by LPS stimulation and measured after 24 hrs by Western blot analysis. The class given is functional, cell-based. The following applies: time 30.0 hrs. The gist of the method:
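BV-2 cells pretreated with compound, then stimulated with LPS. iNOS protein measured by Western blot with β-actin as internal control. Mean ± SEM, n = 3, three separate experiments.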

In data set [15] the test system is Mus musculus. The data set is described as follows: Neuroprotective activity in MPTP-induced C57BL/6 mouse model of Parkinson's disease assessed as reduction in tyrosine hydroxylase-positive cell loss at 30 mg/kg, po pretreated for 1 day followed by MPTP challenge and subsequent compound dosing for 2 days measured 6 days post-MPTP challenge by immunohistochemistry analysis relative to control. The class given is functional. Also noted: scale not given: the % may be the effect or the level left. The following applies: time 7 day. The gist of the method:
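Male C57BL/6 mice, 10 weeks old, 23–26 g, n = 10 per group. Dosed 30 mg/kg p.o. for 3 consecutive days in 10% N-methyl-2-pyrrolidone/20% Tween-80 in water. On day 2, MPTP-HCl 20 mg/kg i.p. given four times at 2 h intervals. Coat-hanger (scored 1–5, test done twice) and vertical grid tests run 6 days after MPTP. Brains taken next day for anti-TH immunohistochemistry (1:1000, DAB).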

For data set [16], the system named is BV-2. Description: Inhibition of nitric oxide production in LPS-stimulated mouse BV-2 cells harboring Nrf2 siRNA at 100 nM cotreated with LPS for 24 hrs by griess assay.

The source made the active and inactive calls. No cut-off for these calls is given here.

Chain of CYP2D6 (P10635 whole entry): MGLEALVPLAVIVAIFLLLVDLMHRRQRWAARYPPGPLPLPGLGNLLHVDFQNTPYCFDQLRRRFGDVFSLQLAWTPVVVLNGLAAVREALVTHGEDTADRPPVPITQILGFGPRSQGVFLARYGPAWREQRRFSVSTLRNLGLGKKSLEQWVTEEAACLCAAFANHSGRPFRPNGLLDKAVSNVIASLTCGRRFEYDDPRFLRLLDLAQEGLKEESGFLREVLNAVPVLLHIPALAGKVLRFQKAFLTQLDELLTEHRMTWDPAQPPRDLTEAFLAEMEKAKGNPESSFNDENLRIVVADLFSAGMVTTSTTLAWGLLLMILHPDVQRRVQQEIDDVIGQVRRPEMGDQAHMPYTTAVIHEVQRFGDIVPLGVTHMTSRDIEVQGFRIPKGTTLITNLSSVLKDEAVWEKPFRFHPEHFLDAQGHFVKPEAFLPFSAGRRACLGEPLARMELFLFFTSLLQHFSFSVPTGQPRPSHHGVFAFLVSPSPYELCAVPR
Chain of Voltage-gated inwardly rectifying potassium channel KCNH2 (Q12809 whole entry): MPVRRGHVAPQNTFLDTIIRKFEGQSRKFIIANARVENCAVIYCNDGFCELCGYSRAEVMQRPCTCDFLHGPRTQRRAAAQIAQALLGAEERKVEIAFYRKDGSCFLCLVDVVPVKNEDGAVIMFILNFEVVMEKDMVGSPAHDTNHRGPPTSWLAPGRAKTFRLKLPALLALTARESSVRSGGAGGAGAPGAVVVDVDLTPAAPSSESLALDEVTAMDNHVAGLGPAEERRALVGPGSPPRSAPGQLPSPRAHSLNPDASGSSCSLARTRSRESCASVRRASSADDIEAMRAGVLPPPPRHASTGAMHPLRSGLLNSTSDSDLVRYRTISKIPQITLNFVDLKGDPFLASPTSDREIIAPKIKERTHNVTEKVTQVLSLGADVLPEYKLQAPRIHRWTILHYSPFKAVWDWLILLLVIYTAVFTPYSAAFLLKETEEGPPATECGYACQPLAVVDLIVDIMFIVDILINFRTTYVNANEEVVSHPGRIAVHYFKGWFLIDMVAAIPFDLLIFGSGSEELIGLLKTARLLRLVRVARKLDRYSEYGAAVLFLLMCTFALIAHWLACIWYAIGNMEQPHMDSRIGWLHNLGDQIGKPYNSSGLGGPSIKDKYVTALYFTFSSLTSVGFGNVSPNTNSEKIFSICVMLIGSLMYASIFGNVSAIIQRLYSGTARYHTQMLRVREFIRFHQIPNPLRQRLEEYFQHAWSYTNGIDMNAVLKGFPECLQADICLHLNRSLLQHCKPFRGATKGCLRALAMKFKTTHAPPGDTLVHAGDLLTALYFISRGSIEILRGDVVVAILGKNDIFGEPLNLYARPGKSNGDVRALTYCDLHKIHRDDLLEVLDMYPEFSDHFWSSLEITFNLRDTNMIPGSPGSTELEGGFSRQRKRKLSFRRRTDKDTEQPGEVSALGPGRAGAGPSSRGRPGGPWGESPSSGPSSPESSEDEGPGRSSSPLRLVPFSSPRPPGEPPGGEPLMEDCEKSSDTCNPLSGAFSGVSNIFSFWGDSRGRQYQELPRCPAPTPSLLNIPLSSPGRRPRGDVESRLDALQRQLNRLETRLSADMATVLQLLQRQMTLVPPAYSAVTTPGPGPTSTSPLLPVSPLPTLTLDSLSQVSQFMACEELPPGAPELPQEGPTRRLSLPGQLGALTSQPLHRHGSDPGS

For the compound `O=S(=O)(/C=C/c1ncccc1Cl)c1ccccc1Cl`, in [1], the remaining at 0.5 h came to 66%. Besides, the figures for the activity in [2], in data set [3] and in data set [15] were 88%, 88.4% and 65%, respectively. The IC50 (in general, the concentration that inhibits the measured activity by half) in [4] was 110 µM. In addition, the Activity result in data set [5], in data set [11] and in data set [12] was “Dose-dependent effect” throughout. For the same compound, the fold change (FC) in data set [6] was 6; in data set [7], 6.9; in data set [8], 17.6; in [9], 8.5; in data set [10] it was 6.6. Besides, the inhibition entry in [13] is “Dose-dependent effect”. The inhibition result in data set [14] was “Active”. In addition, the inhibition entry in [16] is “inactive”.

The record behind these values is ChEMBL document CHEMBL4706647, “Development and optimization of halogenated vinyl sulfones as Nrf2 activators for the treatment of Parkinson's disease” (Eur J Med Chem, 2021).
